Calls of active or inactive are those of the source. The rule behind the calls is not given here.
Legend:
[1] = biological target: T1, Metabotropic glutamate receptor 5 (Rattus norvegicus, UniProt P31424); experiment: Inverse agonist activity at rat mGluR5 expressed in HEK293A cells coexpressing Gqalpha assessed as inhibition of basal D-myo-inositol 1 production by ELISA
[2] = biological target: T1, Metabotropic glutamate receptor 5; experiment: Displacement of [3H]MPEP from mGluR5 in Sprague-Dawley rat brain membrane after 60 mins by liquid scintillation counting; type: cell membranes
[3] = tested on: Mus musculus; experiment: Anxiolytic activity in ip dosed Swiss Webster mouse assessed as increase in time spent in the centre region administered as single dose 15 mins prior to testing by open-field test; type: functional, organism-based
How it was run: (§1)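 Open-field test in mice. Drugs were suspended in 2% ethanol/10% Tween 80/water (MTEP in saline) and given ip 15 min before testing. Locomotor activity and time in the center region were recorded. n = 10–12 per dose, means ± SEM. Each dose was compared with its within-group vehicle cohort by one-way ANOVA with Bonferroni post hoc test.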

[4] = tested on: Mus musculus; experiment: Anxiolytic activity in Swiss Webster mouse assessed as increase in time spent in light compartment at 0.1 to 0.3 mg/kg, ip administered as single dose 15 mins prior to testing by light-dark box test; type: functional, organism-based
How it was run: (§2)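 Light–dark box test in mice. Drugs were given ip 15 min pretest in a 2% ethanol, 10% Tween 80 and water suspension (MTEP in saline). Read-outs were the proportion of time in the light compartment and the number of light–dark transitions. n = 10–12 per dose, means ± SEM. One-way ANOVA with Bonferroni test against the within-group vehicle cohort.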

[5] = tested on: Mus musculus; experiment: Anxiolytic activity in Swiss Webster mouse assessed as increase in number of compartment transitions at 0.1 to 0.3 mg/kg, ip administered as single dose 15 mins prior to testing by light-dark box test; type: functional, organism-based
How it was run: as §2

[6] = tested on: Mus musculus; experiment: Anxiolytic activity in ip dosed Swiss Webster mouse assessed as increase in time spent in light compartment administered as single dose 15 mins prior to testing by light-dark box test; type: functional, organism-based
How it was run: as §2

[7] = tested on: Mus musculus; experiment: Anxiolytic activity in ip dosed Swiss Webster mouse assessed as increase in locomotor activity administered as single dose 15 mins prior to testing by open-field test; type: functional, organism-based
How it was run: as §1

[8] = tested on: Mus musculus; experiment: Anxiolytic activity in ip dosed Swiss Webster mouse assessed as increase in number of compartment transitions administered as single dose 15 mins prior to testing by light-dark box test; type: functional, organism-based
How it was run: as §2

[9] = tested on: Mus musculus; experiment: Anxiolytic activity in Swiss Webster mouse assessed as increase in locomotor activity at 0.1 to 0.3 mg/kg, ip administered as single dose 15 mins prior to testing by open-field test; type: functional, organism-based
How it was run: as §1

[10] = tested on: Mus musculus; experiment: Anxiolytic activity in Swiss Webster mouse assessed as increase in time spent in the centre region at 3 mg/kg, ip administered as single dose 15 mins prior to testing by open-field test; type: functional, organism-based; parameters: dose 3 mg/kg
How it was run: as §1

[11] = tested on: Mus musculus; experiment: Anxiolytic activity in Swiss Webster mouse assessed as increase in time spent in light compartment at 3 mg/kg, ip administered as single dose 15 mins prior to testing by light-dark box test; type: functional, organism-based; parameters: dose 3 mg/kg
How it was run: as §2

[12] = tested on: Mus musculus; experiment: Anxiolytic activity in Swiss Webster mouse assessed as increase in time spent in the centre region at 0.1 to 0.3 mg/kg, ip administered as single dose 15 mins prior to testing by open-field test; type: functional, organism-based
How it was run: as §1

[13] = tested on: Mus musculus; experiment: Anxiolytic activity in Swiss Webster mouse assessed as increase in number of compartment transitions at 3 mg/kg, ip administered as single dose 15 mins prior to testing by light-dark box test; type: functional, organism-based; parameters: dose 3 mg/kg
How it was run: as §2

[14] = biological target: Metabotropic glutamate receptor 5 (Rattus norvegicus) (UniProt P31424); experiment: Inverse agonist activity at rat mGluR5 expressed in HEK293A cells coexpressing Gqalpha assessed as inhibition of quisqualic-induced D-myo-inositol 1 production by ELISA; type: functional, cell-based; details: HEK293-A
Metabotropic glutamate receptor 5 (Rattus norvegicus), sequence (P31424 21-1203 limits assumed): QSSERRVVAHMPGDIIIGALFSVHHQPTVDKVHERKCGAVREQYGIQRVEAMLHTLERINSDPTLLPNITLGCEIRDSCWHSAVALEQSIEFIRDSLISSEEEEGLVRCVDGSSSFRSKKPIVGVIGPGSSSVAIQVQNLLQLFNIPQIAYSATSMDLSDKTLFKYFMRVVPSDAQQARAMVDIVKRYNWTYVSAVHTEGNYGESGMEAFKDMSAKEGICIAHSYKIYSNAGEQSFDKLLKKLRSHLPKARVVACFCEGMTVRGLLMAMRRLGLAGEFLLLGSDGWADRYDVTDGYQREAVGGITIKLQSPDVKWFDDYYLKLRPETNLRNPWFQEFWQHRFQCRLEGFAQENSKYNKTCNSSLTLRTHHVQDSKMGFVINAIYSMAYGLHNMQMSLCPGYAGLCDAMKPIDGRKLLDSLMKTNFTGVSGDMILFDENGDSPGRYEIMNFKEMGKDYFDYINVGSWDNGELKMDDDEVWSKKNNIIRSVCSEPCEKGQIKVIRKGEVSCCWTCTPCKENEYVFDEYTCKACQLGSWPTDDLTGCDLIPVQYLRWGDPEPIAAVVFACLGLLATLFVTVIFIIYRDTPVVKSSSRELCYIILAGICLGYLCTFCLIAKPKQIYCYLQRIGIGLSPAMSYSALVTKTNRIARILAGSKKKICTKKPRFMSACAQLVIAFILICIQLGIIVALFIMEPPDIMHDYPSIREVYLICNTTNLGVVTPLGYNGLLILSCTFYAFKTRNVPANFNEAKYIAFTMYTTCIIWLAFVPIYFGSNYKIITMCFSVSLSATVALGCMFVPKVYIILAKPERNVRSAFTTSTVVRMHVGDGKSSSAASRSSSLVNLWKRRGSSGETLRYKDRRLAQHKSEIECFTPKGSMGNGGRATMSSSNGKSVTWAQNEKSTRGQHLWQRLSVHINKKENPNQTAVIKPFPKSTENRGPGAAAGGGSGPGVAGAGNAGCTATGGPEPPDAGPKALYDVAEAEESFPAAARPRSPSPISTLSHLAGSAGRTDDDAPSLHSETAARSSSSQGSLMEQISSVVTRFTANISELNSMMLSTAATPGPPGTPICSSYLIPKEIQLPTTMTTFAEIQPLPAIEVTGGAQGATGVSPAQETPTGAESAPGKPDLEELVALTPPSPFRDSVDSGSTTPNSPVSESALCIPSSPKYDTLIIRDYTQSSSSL
How it was run: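 IP₃ production was gauged indirectly by IP-One ELISA for IP₁ accumulation. Dose–response curves were run without agonist and in the presence of 1 μM quisqualic acid.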

[15] = biological target: Metabotropic glutamate receptor 5 (Rattus norvegicus) (UniProt P31424); experiment: Ratio of MPEP Ki to compound Ki for mGluR5 in Sprague-Dawley rat brain membrane; type: cell membranes
[16] = tested on: Mus musculus; experiment: Anxiolytic activity in Swiss Webster mouse assessed as increase in locomotor activity at 3 mg/kg, ip administered as single dose 15 mins prior to testing by open-field test; type: functional, organism-based; parameters: dose 3 mg/kg
How it was run: as §1

[17] = tested on: Mus musculus; experiment: Anxiolytic activity in Swiss Webster mouse assessed as increase in number of compartment transitions at 3 to 30 mg/kg, ip administered as single dose 15 mins prior to testing by light-dark box test; type: functional, organism-based
How it was run: as §2

[18] = tested on: Mus musculus; experiment: Anxiolytic activity in Swiss Webster mouse assessed as increase in time spent in the centre region at 3 to 30 mg/kg, ip administered as single dose 15 mins prior to testing by open-field test; type: functional, organism-based
How it was run: as §1

[19] = tested on: Mus musculus; experiment: Anxiolytic activity in Swiss Webster mouse assessed as increase in time spent in the centre region at 30 mg/kg, ip administered as single dose 15 mins prior to testing by open-field test; type: functional, organism-based; parameters: dose 30 mg/kg
How it was run: as §1

[20] = tested on: Mus musculus; experiment: Anxiolytic activity in Swiss Webster mouse assessed as increase in locomotor activity at 30 mg/kg, ip administered as single dose 15 mins prior to testing by open-field test; type: functional, organism-based; parameters: dose 30 mg/kg
How it was run: as §1

[21] = tested on: Mus musculus; experiment: Anxiolytic activity in Swiss Webster mouse assessed as increase in locomotor activity at 3 to 30 mg/kg, ip administered as single dose 15 mins prior to testing by open-field test; type: functional, organism-based
How it was run: as §1

[22] = tested on: Mus musculus; experiment: Anxiolytic activity in Swiss Webster mouse assessed as increase in number of compartment transitions at 30 mg/kg, ip administered as single dose 15 mins prior to testing by light-dark box test; type: functional, organism-based; parameters: dose 30 mg/kg
How it was run: as §2

[23] = tested on: Mus musculus; experiment: Anxiolytic activity in Swiss Webster mouse assessed as increase in time spent in light compartment at 30 mg/kg, ip administered as single dose 15 mins prior to testing by light-dark box test; type: functional, organism-based; parameters: dose 30 mg/kg
How it was run: as §2

[24] = tested on: Mus musculus; experiment: Anxiolytic activity in Swiss Webster mouse assessed as increase in time spent in light compartment at 3 to 30 mg/kg, ip administered as single dose 15 mins prior to testing by light-dark box test; type: functional, organism-based
How it was run: as §2

[25] = tested on: Mus musculus; experiment: Anxiolytic activity in Swiss Webster mouse assessed as increase in time spent in the centre region at 0.3 mg/kg, ip administered as single dose 15 mins prior to testing by open-field test; type: functional, organism-based; parameters: dose 0.3 mg/kg
How it was run: as §1

[26] = tested on: Mus musculus; experiment: Anxiolytic activity in Swiss Webster mouse assessed as increase in time spent in light compartment at 0.3 mg/kg, ip administered as single dose 15 mins prior to testing by light-dark box test; type: functional, organism-based; parameters: dose 0.3 mg/kg
How it was run: as §2

[27] = tested on: Mus musculus; experiment: Anxiolytic activity in Swiss Webster mouse assessed as increase in number of compartment transitions at 0.3 mg/kg, ip administered as single dose 15 mins prior to testing by light-dark box test; type: functional, organism-based; parameters: dose 0.3 mg/kg
How it was run: as §2

[28] = tested on: Mus musculus; experiment: Anxiolytic activity in Swiss Webster mouse assessed as increase in locomotor activity at 0.3 mg/kg, ip administered as single dose 15 mins prior to testing by open-field test; type: functional, organism-based; parameters: dose 0.3 mg/kg
How it was run: as §1

[29] = tested on: Mus musculus; experiment: Anxiolytic activity in Swiss Webster mouse assessed as increase in time spent in light compartment at 10 mg/kg, ip administered as single dose 15 mins prior to testing by light-dark box test; type: functional, organism-based; parameters: dose 10 mg/kg
How it was run: as §2

[30] = tested on: Mus musculus; experiment: Anxiolytic activity in Swiss Webster mouse assessed as increase in locomotor activity at 10 mg/kg, ip administered as single dose 15 mins prior to testing by open-field test; type: functional, organism-based; parameters: dose 10 mg/kg
How it was run: as §1

[31] = tested on: Mus musculus; experiment: Anxiolytic activity in Swiss Webster mouse assessed as increase in number of compartment transitions at 10 mg/kg, ip administered as single dose 15 mins prior to testing by light-dark box test; type: functional, organism-based; parameters: dose 10 mg/kg
How it was run: as §2

[32] = tested on: Mus musculus; experiment: Anxiolytic activity in Swiss Webster mouse assessed as increase in time spent in the centre region at 10 mg/kg, ip administered as single dose 15 mins prior to testing by open-field test; type: functional, organism-based; parameters: dose 10 mg/kg
How it was run: as §1

T1 sequence (P31424 whole entry): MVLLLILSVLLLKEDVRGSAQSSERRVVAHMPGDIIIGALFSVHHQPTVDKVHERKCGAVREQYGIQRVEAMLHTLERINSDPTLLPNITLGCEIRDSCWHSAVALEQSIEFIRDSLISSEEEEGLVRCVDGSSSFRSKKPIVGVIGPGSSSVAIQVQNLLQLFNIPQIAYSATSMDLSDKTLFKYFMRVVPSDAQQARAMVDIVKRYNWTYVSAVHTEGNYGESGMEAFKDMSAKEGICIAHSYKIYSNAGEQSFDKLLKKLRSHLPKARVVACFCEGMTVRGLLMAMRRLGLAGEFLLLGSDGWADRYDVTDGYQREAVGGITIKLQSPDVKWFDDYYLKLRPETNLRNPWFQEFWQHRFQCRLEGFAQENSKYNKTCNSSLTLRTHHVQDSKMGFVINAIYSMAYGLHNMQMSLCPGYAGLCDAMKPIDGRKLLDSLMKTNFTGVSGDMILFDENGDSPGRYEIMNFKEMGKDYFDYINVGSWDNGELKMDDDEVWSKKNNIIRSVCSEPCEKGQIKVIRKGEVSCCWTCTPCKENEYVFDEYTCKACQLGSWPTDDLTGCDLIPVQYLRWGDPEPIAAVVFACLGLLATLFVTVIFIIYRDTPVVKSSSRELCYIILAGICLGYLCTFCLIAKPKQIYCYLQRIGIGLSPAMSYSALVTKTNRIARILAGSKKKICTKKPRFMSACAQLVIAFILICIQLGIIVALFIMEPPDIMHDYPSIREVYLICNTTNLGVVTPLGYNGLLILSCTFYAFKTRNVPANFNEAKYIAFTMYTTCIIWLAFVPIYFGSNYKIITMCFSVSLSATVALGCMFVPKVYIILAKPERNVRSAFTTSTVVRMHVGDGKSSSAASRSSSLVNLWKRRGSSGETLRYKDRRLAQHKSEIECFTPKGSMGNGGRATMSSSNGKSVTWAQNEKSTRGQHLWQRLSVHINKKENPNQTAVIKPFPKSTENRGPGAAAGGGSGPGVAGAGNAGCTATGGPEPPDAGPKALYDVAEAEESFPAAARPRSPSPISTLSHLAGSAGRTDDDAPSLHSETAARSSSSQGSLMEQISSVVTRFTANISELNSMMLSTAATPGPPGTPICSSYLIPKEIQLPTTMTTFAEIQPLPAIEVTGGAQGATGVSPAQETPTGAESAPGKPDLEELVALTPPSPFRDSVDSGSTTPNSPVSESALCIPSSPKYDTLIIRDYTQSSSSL

## N#Cc1cccc(C#Cc2cccc(CO)n2)c1
[1]
  IC50: 30 nM
[2]
  Ki: 37 nM

## N#Cc1cccc(C#Cc2cccc(C#N)n2)c1
[1]
  IC50: 20 nM
[2]
  Ki: 8.2 nM

## Cc1cccc(C#Cc2cccc(C#N)c2)n1
[1]
  IC50: 13 nM
[2]
  Ki: 1.04 nM

## N#Cc1cccc(C#Cc2cccc(F)n2)c1
[1]
  IC50: 210 nM
[2]
  Ki: 150 nM

## N#Cc1cc(F)cc(C#Cc2cccc(C#N)n2)c1
[3]
  Activity: Dose-dependent effect
[4]
  Activity: Active
[5]
  Activity: Active
[1]
  IC50: 9 nM
[6]
  Activity: Dose-dependent effect
[7]
  Activity: Dose-dependent effect
[8]
  Activity: Dose-dependent effect
[9]
  Activity: Active
[10]
  Activity: inactive
[11]
  Activity: inactive
[12]
  Activity: Active
[13]
  Activity: inactive
[14]
  inhibition: Dose-dependent effect
[15]
  Ratio Ki: 6
[16]
  Activity: inactive
[2]
  Ki: 2.7 nM

## Cc1cccc(C#Cc2ccccc2)n1
[3]
  Activity: Dose-dependent effect
[17]
  Activity: Active
[6]
  Activity: Dose-dependent effect
[7]
  Activity: Dose-dependent effect
[8]
  Activity: Dose-dependent effect
[18]
  Activity: Active
[14]
  inhibition: Dose-dependent effect
[19]
  Activity: inactive
[20]
  Activity: Active
[21]
  Activity: Active
[22]
  Activity: inactive
[23]
  Activity: inactive
[24]
  Activity: Active

## N#Cc1cc(F)cc(C#Cc2cccc(CO)n2)c1
[1]
  IC50: 50 nM
[2]
  Ki: 7.5 nM

## CC(=O)c1cccc(C#Cc2cc(F)cc(C#N)c2)n1
[1]
  IC50: 240 nM
[2]
  Ki: 64 nM

## COc1cccc(C#Cc2cncc(C#N)c2)n1
[1]
  IC50: 200 nM
[2]
  Ki: 55 nM

## N#Cc1cccc(C#Cc2cc(F)cc(C(N)=O)c2)n1
[2]
  Ki: > 10000 nM

## N#Cc1cccc(C#Cc2cccc(C(N)=O)c2)n1
[2]
  Ki: > 10000 nM

## Cc1cccc(C#Cc2cc(F)cc(C#N)c2)n1
[3]
  Activity: Dose-dependent effect
[1]
  IC50: 2.4 nM
[6]
  Activity: Dose-dependent effect
[7]
  Activity: Dose-dependent effect
[8]
  Activity: Dose-dependent effect
[25]
  Activity: Active
[10]
  Activity: inactive
[11]
  Activity: inactive
[13]
  Activity: inactive
[26]
  Activity: Active
[14]
  inhibition: Dose-dependent effect
[27]
  Activity: Active
[15]
  Ratio Ki: 24
[16]
  Activity: Active
[28]
  Activity: Active
[2]
  Ki: 0.67 nM

## Cc1nc(C#Cc2cccnc2)cs1
[3]
  Activity: Dose-dependent effect
[6]
  Activity: Dose-dependent effect
[7]
  Activity: Dose-dependent effect
[8]
  Activity: Dose-dependent effect
[29]
  Activity: Active
[30]
  Activity: Active
[14]
  inhibition: Dose-dependent effect
[31]
  Activity: Active
[32]
  Activity: Active

## COc1cc(C#N)cc(C#Cc2cccc(C)n2)c1
[1]
  IC50: 3.4 nM
[2]
  Ki: 1.29 nM

## COc1cccc(C#Cc2cccc(C#N)c2)n1
[1]
  IC50: 300 nM
[2]
  Ki: 200 nM

## CC(=O)c1cccc(C#Cc2cccc(C#N)c2)n1
[1]
  IC50: 300 nM
[2]
  Ki: 114 nM

## COc1cccc(C#Cc2cc(F)cc(C#N)c2)n1
[1]
  IC50: 400 nM
[2]
  Ki: 40 nM

## N#Cc1cncc(C#Cc2cccc(C#N)n2)c1
[1]
  IC50: 500 nM
[2]
  Ki: 52 nM

## CCCCc1cccc(C#Cc2cccc(C#N)c2)n1
[1]
  IC50: 700 nM
[2]
  Ki: 45 nM

## N#Cc1cncc(C#Cc2cccc(CO)n2)c1
[2]
  Ki: > 10000 nM

## N#Cc1cc(F)cc(C#Cc2cccc(F)n2)c1
[1]
  IC50: 80 nM
[2]
  Ki: 41 nM

## CCc1cccc(C#Cc2cccc(C#N)c2)n1
[1]
  IC50: 80 nM
[2]
  Ki: 3.4 nM

Source: ChEMBL document CHEMBL2086345, “Metabotropic glutamate receptor 5 negative allosteric modulators as novel tools for in vivo investigation” (ACS Med Chem Lett, 2012)
